{"source": "ChEMBL document CHEMBL4177770", "about": "“Discovery of MK-6169, a Potent Pan-Genotype Hepatitis C Virus NS5A Inhibitor with Optimized Activity against Common Resistance-Associated Substitutions” (J Med Chem, 2018)", "key": {"[1]": {"target": "T1, Nonstructural protein 5A (Hepatitis C virus) (UniProt Q5L478)", "T1 sequence (whole entry)": "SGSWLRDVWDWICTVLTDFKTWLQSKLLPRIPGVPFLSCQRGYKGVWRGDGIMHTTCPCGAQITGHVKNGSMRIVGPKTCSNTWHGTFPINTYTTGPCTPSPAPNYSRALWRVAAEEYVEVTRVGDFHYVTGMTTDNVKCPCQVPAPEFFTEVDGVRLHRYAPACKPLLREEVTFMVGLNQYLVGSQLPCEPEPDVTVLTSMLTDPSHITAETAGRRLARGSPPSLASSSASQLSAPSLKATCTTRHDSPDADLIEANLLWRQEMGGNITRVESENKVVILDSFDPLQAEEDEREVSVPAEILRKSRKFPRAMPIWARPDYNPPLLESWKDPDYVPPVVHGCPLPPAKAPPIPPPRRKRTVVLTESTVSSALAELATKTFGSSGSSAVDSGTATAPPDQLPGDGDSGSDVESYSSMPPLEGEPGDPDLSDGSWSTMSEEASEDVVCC", "experiment": "Inhibition of NS5A in HCV genotype 1a infected in HuH7 replicon cells assessed as decrease in viral replication after 3 days by RT-PCR method", "format": "cell-based", "details": "Hepatitis C virus subtype 1a"}, "[2]": {"experiment": "Clearance in Beagle dog at 1 mg/kg, iv by LC/MS method", "format": "ADME, organism-based, Canis lupus familiaris", "details": "in vivo", "summary_of_the_method": "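Beagle dogs, two animals per group, dosed IV at 1 mg/kg in 60% PEG200. Plasma was prepared from collected blood by centrifugation, and compound was quantified by LC/MS.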"}, "[3]": {"experiment": "AUC in Beagle dog at 5 mg/kg, po by LC/MS method", "format": "ADME, organism-based, Canis lupus familiaris", "details": "in vivo", "summary_of_the_method": "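Beagle dogs, two animals per dosing group. Oral dose was given in 10% TWEEN. Blood was collected and spun to plasma, and plasma compound levels were measured by LC/MS.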"}, "[4]": {"experiment": "MRT in Wistar Han rat at 10 mg/kg, po by LC/MS method", "format": "ADME, organism-based", "details": "in vivo", "summary_of_the_method": "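Male Wistar Han rats, two per dosing group, dosed orally at 10 mg/kg in 10% TWEEN. Plasma was separated from collected blood by centrifugation and analysed by LC/MS.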"}, "[5]": {"target": "T1, Nonstructural protein 5A (Hepatitis C virus)", "experiment": "Inhibition of NS5A A92P mutant in HCV genotype 1a infected in HuH7 replicon cells assessed as decrease in viral replication after 3 days by RT-PCR method", "format": "cell-based", "details": "Hepatitis C virus subtype 1a"}, "[6]": {"test_system": "Nonstructural protein 5A (Hepatitis C virus), Q5L478 [UNDEFINED MUTATION]", "experiment": "Inhibition of NS5A L31M/Y93C double mutant in HCV genotype 1a infected in HuH7 replicon cells assessed as decrease in viral replication after 3 days by RT-PCR method", "format": "cell-based", "details": "Hepatitis C virus subtype 1a"}, "[7]": {"test_system": "Hepatitis C virus subtype 1a", "experiment": "Resistance ratio of EC90 for NS5A L31V mutant in HCV genotype 1a infected in HuH7 replicon cells to EC90 for NS5A in HCV genotype 1a infected in HuH7 replicon cells", "format": "cell-based"}, "[8]": {"test_system": "Hepatitis C virus subtype 1a", "experiment": "Resistance ratio of EC90 for NS5A R81S mutant in HCV genotype 1a infected in HuH7 replicon cells to EC90 for NS5A in HCV genotype 1a infected in HuH7 replicon cells", "format": "cell-based"}, "[9]": {"test_system": "T2, Nonstructural protein 5A (Hepatitis C virus), Q5L478 [L28M,Y93H]", "T2 sequence (whole entry)": "T1 sequence (whole entry) with L28M, Y93H", "experiment": "Inhibition of NS5A L28M/Y93H double mutant in HCV genotype 1b infected in HuH7 replicon cells assessed as decrease in viral replication after 3 days by RT-PCR method", "format": "cell-based", "details": "Hepatitis C virus subtype 1b"}, "[10]": {"target": "T1, Nonstructural protein 5A (Hepatitis C virus)", "experiment": "Inhibition of NS5A F28Y mutant in HCV genotype 2a infected in HuH7 replicon cells assessed as decrease in viral replication after 3 days by RT-PCR method", "format": "cell-based", "details": "Hepatitis C virus subtype 2a"}, "[11]": {"experiment": "Resistance ratio of EC90 for NS5A L31I mutant in HCV genotype 1b infected in HuH7 replicon cells to EC90 for NS5A in HCV genotype 1a infected in HuH7 replicon cells", "format": "cell-based"}, "[12]": {"experiment": "Resistance ratio of EC90 for NS5A L31V mutant in HCV genotype 1b infected in HuH7 replicon cells to EC90 for NS5A in HCV genotype 1a infected in HuH7 replicon cells", "format": "cell-based"}, "[13]": {"test_system": "T3, Nonstructural protein 5A (Hepatitis C virus), Q5L478 [Y93H]", "T3 sequence (whole entry)": "T1 sequence (whole entry) with Y93H", "experiment": "Inhibition of NS5A Y93H mutant in HCV genotype 3a infected in HuH7 replicon cells assessed as decrease in viral replication after 3 days by RT-PCR method", "format": "cell-based", "details": "Hepatitis C virus subtype 3a"}, "[14]": {"target": "T1, Nonstructural protein 5A (Hepatitis C virus)", "experiment": "Inhibition of NS5A P32L mutant in HCV genotype 4a infected in HuH7 replicon cells assessed as decrease in viral replication after 3 days by RT-PCR method", "format": "cell-based", "details": "Hepatitis C virus subtype 4a"}, "[15]": {"experiment": "Resistance ratio of EC90 for NS5A A30T mutant in HCV genotype 3a infected in HuH7 replicon cells to EC90 for NS5A in HCV genotype 1a infected in HuH7 replicon cells", "format": "cell-based"}, "[16]": {"experiment": "Resistance ratio of EC90 for NS5A L31V mutant in HCV genotype 3a infected in HuH7 replicon cells to EC90 for NS5A in HCV genotype 1a infected in HuH7 replicon cells", "format": "cell-based"}, "Huh-7": {"test_system": "Huh-7", "experiment": "Cytotoxicity against human HuH7 cells assessed as effect on GAPDH mRNA levels up to 25 uM", "format": "cell-based", "summary_of_the_method": "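Huh-7 cells were exposed to compound up to a top concentration of 25 µM. Cytotoxicity was monitored as the change in GAPDH mRNA levels.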"}}, "note": "Numbering of substitutions follows the chain as printed."}
{"molecule": "COC(=O)N[C@H](C(=O)N1CCC[C@H]1c1ncc(-c2cc(F)c3c(c2)O[C@@H](c2ccc(C4CC4)s2)n2c-3cc3cc(-c4cnc([C@@H]5CCCN5C(=O)[C@@H](NC(=O)OC)[C@@H]5CCOC(C)(C)C5)[nH]4)ccc32)[nH]1)C(C)C", "values": [{"measurement": "EC90", "setting": "[1]", "result": 0.0042, "unit": "nM"}, {"measurement": "clearance", "setting": "[2]", "result": 2.9, "unit": "mL/min/kg"}, {"measurement": "AUC", "setting": "[3]", "result": 4.19, "unit": "µM·h"}, {"measurement": "MRT", "setting": "[4]", "result": 6.5, "unit": "h"}, {"measurement": "EC90", "setting": "[5]", "result": 0.00014, "unit": "nM"}, {"measurement": "EC90", "setting": "[6]", "result": 0.18, "unit": "nM"}, {"measurement": "Ratio", "setting": "[7]", "result": 1}, {"measurement": "Ratio", "setting": "[8]", "result": "< 1"}, {"measurement": "EC90", "setting": "[9]", "result": 0.065, "unit": "nM"}, {"measurement": "EC90", "setting": "[10]", "result": 0.069, "unit": "nM"}, {"measurement": "Ratio", "setting": "[11]", "result": 5}, {"measurement": "Ratio", "setting": "[12]", "result": 1}, {"measurement": "EC90", "setting": "[13]", "result": 2.4, "unit": "nM"}, {"measurement": "EC90", "setting": "[14]", "result": 0.0044, "unit": "nM"}, {"measurement": "Ratio", "setting": "[15]", "result": 1}, {"measurement": "Ratio", "setting": "[16]", "result": 762}, {"measurement": "Activity", "setting": "Huh-7", "result": "Non-Toxic"}]}
